In ChEMBL document CHEMBL5661976 (Cancer Res, 2007):
Active and inactive are the calls of the source. The rule behind the calls is not given here.

Experiments:
[1] = target: Insulin-like growth factor 1 receptor (Homo sapiens, UniProt P08069); experiment: Inhibition of recombinant IGF1R (unknown origin)
NCI-H3255 = experiment: cells; type: functional, cell-based; settings: Homo sapiens, NCI-H3255, 72 h
[2] = target: Serine/threonine-protein kinase Sgk1 (Homo sapiens, UniProt O00141); experiment: Inhibition of recombinant SGK (unknown origin)
[3] = Inhibition of recombinant MAPK2/ERK2 (unknown origin); parameters: species or system Homo sapiens
NCI-H3255GR = experiment: Induction of apoptosis in human NCI-H3255GR cells assessed as increase in cleavage of PARP at 1 micromol/L incubated for 72 hrs by Western blotting analysis; type: functional, cell-based; settings: dose 1.0 µmol/L
HCC827 [4] = experiment: cells; type: functional, cell-based; settings: Homo sapiens, HCC827, 72 h
HCC827 [5] = experiment: Antiproliferative activity against human HCC827 cells harboring EGFR Del E746_A750 mutant transfected with GFP assessed as inhibition of cell growth incubated for 72 hrs by MTS assay; type: functional, cell-based; settings: HCC827, 72 h
Summary of the method: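 MTS viable-cell assay (bioreduction to soluble formazan, spectrophotometric read) after 72 h drug exposure; cell numbers set empirically.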

[6] = target: MAP kinase-activated protein kinase 5 (Homo sapiens, UniProt Q8IW41); experiment: Inhibition of recombinant PRAK (unknown origin)
HCC827 [7] = experiment: cells; type: functional, cell-based; settings: Homo sapiens, HCC827, 72 h; remark: listed apart in the source
HCC827 [8] = experiment: cells; type: functional, cell-based; settings: Homo sapiens, HCC827, 72 h; remark: listed apart in the source
HCC827 [9] = experiment: Antitumor activity against human HCC827 cells expressing GFP xenografted in nude mouse assessed as inhibition of tumor growth at 10 mg/kg/day, po and measured thrice weekly; type: functional, organism-based
Summary of the method: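 Nu/nu mice under 2% isoflurane/oxygen inoculated s.c. in lower-right flank with 5 × 10^6 HCC827-GFP or HCC827-Del/T790M cells in 0.2 mL PBS; randomized at mean tumor 400 to 500 mm3. Daily oral gavage 10 mg/kg/d; caliper volume = length × width² × 0.52; body weight monitored daily; ended when control tumors reached 2000 mm3.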

[10] = Inhibition of recombinant Bir Kinase (unknown origin); parameters: species or system Homo sapiens
[11] = target: Rho-associated protein kinase 2 (Homo sapiens, UniProt O75116); experiment: Inhibition of recombinant ROCK-II (unknown origin)
[12] = target: Mitogen-activated protein kinase 12 (Homo sapiens, UniProt P53778); experiment: Inhibition of recombinant SAPK3/p38gamma (unknown origin)
[13] = Inhibition of recombinant PDGF (unknown origin); parameters: species or system Homo sapiens
[14] = target: Receptor tyrosine-protein kinase erbB-2 (Mus musculus, UniProt P70424); experiment: Inhibition of ERBB2 expressed in mouse NIH3T3 cells; type: cell-based
PC-9 = experiment: cells; type: functional, cell-based; settings: Homo sapiens, PC-9, 72 h
[15] = target: AMP-activated protein kinase, AMPK; experiment: Inhibition of recombinant AMPK (unknown origin); type: protein-complex assay, Homo sapiens
[16] = target: Mitogen-activated protein kinase 13 (Homo sapiens, UniProt O15264); experiment: Inhibition of recombinant SAPK4/p38delta (unknown origin)
Calu-3 = experiment: cells; type: functional, cell-based; settings: Homo sapiens, Calu-3, 72 h
[17] = target: Glycogen synthase kinase-3 beta (Homo sapiens, UniProt P49841); experiment: Inhibition of recombinant GSK3b (unknown origin)
BaF3 [18] = experiment: cells; type: functional, cell-based; settings: Mus musculus, BaF3, 72 h
HCC827 [19] = experiment: cells; type: functional, cell-based; settings: Homo sapiens, HCC827, 72 h; remark: listed apart in the source
HCC827 [20] = experiment: cells; type: functional, cell-based; settings: Homo sapiens, HCC827, 72 h; remark: listed apart in the source
BaF3 [21] = experiment: cells; type: functional, cell-based; settings: Mus musculus, BaF3, 72 h; remark: listed apart in the source
H322 = experiment: cells; type: functional, cell-based; settings: Homo sapiens, NCI-H322, 72 h
HCC4006 = experiment: cells; type: functional, cell-based; settings: Homo sapiens, HCC4006, 72 h
[22] = target: cAMP-dependent protein kinase (PKA) (Homo sapiens, UniProt P22694+P17612+P22612); experiment: Inhibition of recombinant PKA (unknown origin); type: protein assay
cells [23] = type: functional, cell-based; settings: Homo sapiens, NCI-H3255GR, 72 h
[24] = target: Dual specificity tyrosine-phosphorylation-regulated kinase 1A (Homo sapiens, UniProt Q13627); experiment: Inhibition of recombinant DYRK1a (unknown origin)
NIH3T3 [25] = experiment: Inhibition of ERBB2 Ins774YVMA mutant (unknown origin) expressed in mouse NIH3T3 cells assessed as inhibition of ERBB2 phosphorylation at 100 to 10000 nmol/L incubated for 6 hrs by Western blotting analysis; type: cell-based; settings: dose 100-10000 nmol/L
[26] = Inhibition of recombinant Akt (unknown origin); parameters: species or system Homo sapiens
cells [27] = type: functional, cell-based; settings: Homo sapiens, NCI-H1781, 72 h
NIH3T3 [28] = settings: Mus musculus, dose 1-10000 nmol/L, time 6.25 hrs
[29] = Inhibition of recombinant CDK2/Cyclin A (unknown origin); parameters: species or system Homo sapiens
NIH3T3 [30] = settings: Mus musculus, dose 1-10000 nmol/L, time 6.25 hrs; remark: listed apart in the source
HCC827 [31] = experiment: cells; type: functional, cell-based; settings: Homo sapiens, HCC827, 72 h; remark: listed apart in the source
BaF3 [32] = experiment: cells; type: functional, cell-based; settings: Mus musculus, BaF3, 72 h; remark: listed apart in the source
BaF3 [33] = experiment: cells; type: functional, cell-based; settings: Mus musculus, BaF3, 72 h; remark: listed apart in the source
[34] = target: Serine/threonine-protein kinase Chk1 (Homo sapiens, UniProt O14757); experiment: Inhibition of recombinant CHK1 (unknown origin)
Sequence of Serine/threonine-protein kinase Chk1 (O14757 whole entry): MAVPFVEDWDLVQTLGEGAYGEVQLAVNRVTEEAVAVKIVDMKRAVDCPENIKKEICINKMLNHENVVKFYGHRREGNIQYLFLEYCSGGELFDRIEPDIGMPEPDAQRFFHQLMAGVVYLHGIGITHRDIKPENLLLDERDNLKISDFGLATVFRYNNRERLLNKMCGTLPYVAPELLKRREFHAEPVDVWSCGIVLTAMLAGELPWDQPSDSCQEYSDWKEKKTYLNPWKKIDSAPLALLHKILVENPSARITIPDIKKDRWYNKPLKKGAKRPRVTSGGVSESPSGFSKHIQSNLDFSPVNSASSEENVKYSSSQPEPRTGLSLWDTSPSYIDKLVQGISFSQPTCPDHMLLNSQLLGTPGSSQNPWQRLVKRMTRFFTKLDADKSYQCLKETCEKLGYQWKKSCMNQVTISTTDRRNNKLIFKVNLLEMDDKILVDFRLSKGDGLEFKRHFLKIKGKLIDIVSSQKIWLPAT

Sequence of Rho-associated protein kinase 2 (O75116 whole entry): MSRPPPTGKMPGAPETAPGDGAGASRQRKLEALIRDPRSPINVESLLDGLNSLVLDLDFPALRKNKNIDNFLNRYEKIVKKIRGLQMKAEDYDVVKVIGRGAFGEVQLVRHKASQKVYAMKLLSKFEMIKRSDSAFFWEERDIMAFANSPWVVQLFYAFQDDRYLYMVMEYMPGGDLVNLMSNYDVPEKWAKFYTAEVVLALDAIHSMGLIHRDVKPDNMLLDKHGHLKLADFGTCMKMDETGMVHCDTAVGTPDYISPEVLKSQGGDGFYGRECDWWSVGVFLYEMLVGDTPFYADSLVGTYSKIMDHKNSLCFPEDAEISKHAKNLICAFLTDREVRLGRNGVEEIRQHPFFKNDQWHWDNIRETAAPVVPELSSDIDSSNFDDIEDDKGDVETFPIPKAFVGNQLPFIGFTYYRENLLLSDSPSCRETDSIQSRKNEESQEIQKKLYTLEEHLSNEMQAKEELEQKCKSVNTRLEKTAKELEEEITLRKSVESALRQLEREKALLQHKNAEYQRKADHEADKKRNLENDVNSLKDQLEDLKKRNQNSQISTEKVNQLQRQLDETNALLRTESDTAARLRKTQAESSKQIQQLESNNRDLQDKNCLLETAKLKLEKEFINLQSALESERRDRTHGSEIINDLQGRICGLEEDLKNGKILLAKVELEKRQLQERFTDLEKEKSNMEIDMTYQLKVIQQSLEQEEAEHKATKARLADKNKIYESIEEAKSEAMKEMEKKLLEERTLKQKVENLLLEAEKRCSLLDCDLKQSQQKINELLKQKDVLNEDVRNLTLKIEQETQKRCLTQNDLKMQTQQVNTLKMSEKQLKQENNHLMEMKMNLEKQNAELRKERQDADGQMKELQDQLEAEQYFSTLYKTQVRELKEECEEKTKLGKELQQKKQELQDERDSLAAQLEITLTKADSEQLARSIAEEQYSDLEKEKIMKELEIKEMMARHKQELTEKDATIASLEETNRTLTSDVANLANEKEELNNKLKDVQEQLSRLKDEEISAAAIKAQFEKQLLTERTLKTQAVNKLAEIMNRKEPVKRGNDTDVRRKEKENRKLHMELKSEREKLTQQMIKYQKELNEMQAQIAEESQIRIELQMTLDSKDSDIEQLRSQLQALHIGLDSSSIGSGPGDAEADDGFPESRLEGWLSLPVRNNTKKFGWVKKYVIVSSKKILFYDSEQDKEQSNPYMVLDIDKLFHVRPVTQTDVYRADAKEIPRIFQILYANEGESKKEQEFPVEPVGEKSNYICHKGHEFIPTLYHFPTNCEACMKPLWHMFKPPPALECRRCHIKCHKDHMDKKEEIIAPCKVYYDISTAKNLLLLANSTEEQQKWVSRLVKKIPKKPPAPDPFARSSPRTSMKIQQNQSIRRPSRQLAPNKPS
Sequence of Insulin-like growth factor 1 receptor (P08069 31-736 limits assumed): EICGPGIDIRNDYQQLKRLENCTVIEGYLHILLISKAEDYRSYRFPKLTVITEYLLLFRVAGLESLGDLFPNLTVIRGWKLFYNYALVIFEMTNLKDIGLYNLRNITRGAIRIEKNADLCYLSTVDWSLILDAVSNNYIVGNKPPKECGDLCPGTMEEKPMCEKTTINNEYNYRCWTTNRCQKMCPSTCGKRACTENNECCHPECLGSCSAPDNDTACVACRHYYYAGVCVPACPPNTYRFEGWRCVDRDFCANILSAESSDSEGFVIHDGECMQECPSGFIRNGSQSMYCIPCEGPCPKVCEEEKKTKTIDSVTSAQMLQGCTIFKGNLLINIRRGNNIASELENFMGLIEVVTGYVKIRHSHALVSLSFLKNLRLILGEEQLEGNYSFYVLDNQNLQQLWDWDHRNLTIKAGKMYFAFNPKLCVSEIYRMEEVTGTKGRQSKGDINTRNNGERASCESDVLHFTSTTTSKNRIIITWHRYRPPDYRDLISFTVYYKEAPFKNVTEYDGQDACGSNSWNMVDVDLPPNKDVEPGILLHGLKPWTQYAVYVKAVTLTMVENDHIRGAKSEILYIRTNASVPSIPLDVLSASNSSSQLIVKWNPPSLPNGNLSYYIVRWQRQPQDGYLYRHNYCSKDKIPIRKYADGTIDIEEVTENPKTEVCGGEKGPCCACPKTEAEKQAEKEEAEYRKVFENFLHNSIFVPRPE
Sequence of Insulin-like growth factor 1 receptor (P08069 741-1367 limits assumed): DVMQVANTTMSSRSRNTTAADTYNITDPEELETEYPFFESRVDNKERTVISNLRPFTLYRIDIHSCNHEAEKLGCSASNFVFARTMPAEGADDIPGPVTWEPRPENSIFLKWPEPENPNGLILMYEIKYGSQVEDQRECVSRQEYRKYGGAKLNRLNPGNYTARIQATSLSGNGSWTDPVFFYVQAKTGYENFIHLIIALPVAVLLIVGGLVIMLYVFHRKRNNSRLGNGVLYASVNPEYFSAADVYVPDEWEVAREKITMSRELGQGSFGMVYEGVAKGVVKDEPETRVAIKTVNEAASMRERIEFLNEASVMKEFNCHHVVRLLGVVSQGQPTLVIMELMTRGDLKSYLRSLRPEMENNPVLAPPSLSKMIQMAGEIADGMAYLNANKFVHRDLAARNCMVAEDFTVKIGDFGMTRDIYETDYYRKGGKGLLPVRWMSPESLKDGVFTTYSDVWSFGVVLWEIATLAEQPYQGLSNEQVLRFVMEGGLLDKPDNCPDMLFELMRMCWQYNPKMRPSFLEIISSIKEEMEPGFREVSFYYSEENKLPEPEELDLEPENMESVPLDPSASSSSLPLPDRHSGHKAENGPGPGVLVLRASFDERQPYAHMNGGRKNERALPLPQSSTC
Sequence of Mitogen-activated protein kinase 13 (O15264 whole entry): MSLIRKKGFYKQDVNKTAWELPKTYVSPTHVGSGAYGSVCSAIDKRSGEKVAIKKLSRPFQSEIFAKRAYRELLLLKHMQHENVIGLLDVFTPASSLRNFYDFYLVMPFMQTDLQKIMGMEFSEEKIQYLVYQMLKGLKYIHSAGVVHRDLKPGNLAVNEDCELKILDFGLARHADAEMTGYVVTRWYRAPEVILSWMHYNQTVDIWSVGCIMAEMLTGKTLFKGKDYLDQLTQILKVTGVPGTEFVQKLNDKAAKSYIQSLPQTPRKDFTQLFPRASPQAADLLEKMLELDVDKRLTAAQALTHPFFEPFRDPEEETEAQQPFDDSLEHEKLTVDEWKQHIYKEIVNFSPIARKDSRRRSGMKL
Sequence of MAP kinase-activated protein kinase 5 (Q8IW41 whole entry): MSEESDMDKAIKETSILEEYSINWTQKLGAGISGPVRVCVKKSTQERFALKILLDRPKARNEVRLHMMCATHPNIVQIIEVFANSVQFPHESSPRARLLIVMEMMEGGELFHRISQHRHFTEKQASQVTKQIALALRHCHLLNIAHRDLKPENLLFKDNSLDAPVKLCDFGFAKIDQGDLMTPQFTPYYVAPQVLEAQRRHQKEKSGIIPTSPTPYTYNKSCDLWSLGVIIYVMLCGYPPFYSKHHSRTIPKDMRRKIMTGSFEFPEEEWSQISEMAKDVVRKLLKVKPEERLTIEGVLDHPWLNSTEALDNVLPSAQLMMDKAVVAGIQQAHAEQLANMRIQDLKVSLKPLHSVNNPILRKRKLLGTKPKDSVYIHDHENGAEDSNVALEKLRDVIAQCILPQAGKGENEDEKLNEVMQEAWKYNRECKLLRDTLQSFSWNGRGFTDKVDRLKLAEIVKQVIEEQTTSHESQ
Sequence of Glycogen synthase kinase-3 beta (P49841 whole entry): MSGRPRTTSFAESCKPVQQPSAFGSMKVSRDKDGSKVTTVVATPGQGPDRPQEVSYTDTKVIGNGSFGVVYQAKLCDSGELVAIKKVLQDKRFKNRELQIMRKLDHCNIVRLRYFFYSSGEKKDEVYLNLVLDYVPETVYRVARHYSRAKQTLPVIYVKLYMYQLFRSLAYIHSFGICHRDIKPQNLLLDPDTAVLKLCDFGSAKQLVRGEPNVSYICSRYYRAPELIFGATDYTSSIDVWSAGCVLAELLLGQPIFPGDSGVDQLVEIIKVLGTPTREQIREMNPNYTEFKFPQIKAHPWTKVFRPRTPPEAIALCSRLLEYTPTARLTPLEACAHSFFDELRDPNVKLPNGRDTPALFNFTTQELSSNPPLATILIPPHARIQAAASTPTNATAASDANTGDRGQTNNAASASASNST
Sequence of Mitogen-activated protein kinase 12 (P53778 whole entry): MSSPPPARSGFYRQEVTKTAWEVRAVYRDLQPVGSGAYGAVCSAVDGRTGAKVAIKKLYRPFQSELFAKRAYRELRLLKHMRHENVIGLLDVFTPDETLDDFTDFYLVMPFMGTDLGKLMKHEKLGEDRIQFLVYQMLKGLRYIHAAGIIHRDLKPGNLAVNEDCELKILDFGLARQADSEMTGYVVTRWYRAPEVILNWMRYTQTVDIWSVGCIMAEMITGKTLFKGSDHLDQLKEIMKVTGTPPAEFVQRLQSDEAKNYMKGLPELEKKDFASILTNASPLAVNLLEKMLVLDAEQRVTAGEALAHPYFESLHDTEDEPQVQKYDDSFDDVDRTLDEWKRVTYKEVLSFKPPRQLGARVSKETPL

IC50 [1]: > 40000 nM
IC50 (NCI-H3255): 137 nM
IC50 [2]: > 10000 nM
IC50 [3]: > 10000 nM
IC50 (HCC827 [4]): 83 nM
IC50 (HCC827 [5]): 2 nM
IC50 [6]: > 10000 nM
IC50 (HCC827 [7]): 2 nM
IC50 (HCC827 [8]): 61 nM
IC50 [10]: > 40000 nM
IC50 [11]: > 10000 nM
IC50 [12]: > 10000 nM
IC50 [13]: > 10000 nM
IC50 [14]: 41 nM
IC50 (PC-9): 2 nM
IC50 [15]: > 10000 nM
IC50 [16]: > 10000 nM
IC50 (Calu-3): 63 nM
IC50 [17]: > 10000 nM
IC50 (BaF3 [18]): 140 nM
IC50 (HCC827 [19]): 3 nM
IC50 (HCC827 [20]): 2 nM
IC50 (BaF3 [21]): 330 nM
IC50 (H322): > 10000 nM
IC50 (HCC4006): 4 nM
IC50 [22]: > 40000 nM
IC50 (cells [23]): 119 nM
IC50 [24]: > 10000 nM
IC50 [26]: > 40000 nM
IC50 (cells [27]): 275 nM
IC50 [29]: > 40000 nM
IC50 (HCC827 [31]): 14 nM
IC50 (BaF3 [32]): < 1 nM
IC50 (BaF3 [33]): 1.4 nM
IC50 [34]: > 10000 nM
SMILES: COc1cc2ncnc(Nc3ccc(F)c(Cl)c3)c2cc1NC(=O)/C=C/CN1CCCCC1 [DACOMITINIB ANHYDROUS]
Activity (NCI-H3255GR): Active
Activity (HCC827 [9]): Active
inhibition (NIH3T3 [25]): Active
inhibition (NIH3T3 [28]): Active
inhibition (NIH3T3 [30]): Active
